Data set [1] relates to Human immunodeficiency virus 1. As to the kind of experiment: Antiviral activity against HIV1 3B infected human MT2 cells assessed as cytoprotection after 5 days by MTT colorimetric method. The note with it: Human immunodeficiency virus 1, 3B, MT2, 120 h. In kind it is functional, organism-based. Put shortly: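 MT-2 human T-cells plated with a range of β-peptide concentrations and cultured with wild-type HIV-1 IIIB for 5 days. Live cells measured by MTT reduction to formazan, read at 595 nm. EC50 is the peptide concentration giving 50% survival of infected cells. Triplicate samples at each concentration.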
(In general: Tetrazolium dyes change colour on reduction, which living cells bring about.)

Data set [2] can be described thus: Binding affinity to HIV1 gp41-GCN4-pIQI fusion protein IQN17. Also on record: species or system Human immunodeficiency virus 1. Put shortly: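 β-peptides labeled at the N-terminus with fluorescein-hexanoic acid NHS ester and tested in a direct fluorescence polarization assay against IQN17. IQN17 is a trimeric fusion of 17 gp41 N-terminal residues with a 29-residue isoleucine zipper. KD is taken at 50% binding of IQN17. Binding curves run in triplicate.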

A short description of data set [3]: Selectivity ratio of CC50 for human MT2 cells to EC50 for HIV1 3B infected human MT2 cells. Particulars: for selectivity ratio: MT2 cells and HIV1 3B infected MT2 cells, read-out: Ratio CC50/EC50; call rule not given here. It is filed as ADME, cell-based. Put shortly:
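Ratio of CC50 to EC50. CC50 comes from MTT viability of uninfected MT-2 cells given peptide alone. EC50 comes from MTT survival of MT-2 cells infected with HIV-1 IIIB after 5 days. Both curves used triplicate samples.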

The nature of data set [4]: Cytotoxicity against human MT2 cells by MTT colorimetric method. In kind it is cell-based. Put shortly: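 Uninfected MT-2 cells cultured with a range of β-peptide concentrations, without virus. Viability read by MTT colorimetric assay. CC50 is the concentration giving 50% inhibition of MT-2 cell growth. Triplicate samples at each concentration.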

From ChEMBL document CHEMBL1151938, “Identification of a beta3-peptide HIV fusion inhibitor with improved potency in live cells” (Bioorg Med Chem Lett, 2009) come the findings set out here.

For orientation: EC50 means the concentration that produces a half-maximal response. The Kd is the concentration at which binding is half-saturated. Lower therefore signals a tighter complex. Broadly, the CC50 is the concentration that lowers cell viability or growth by half. A lower CC50 goes with greater toxicity to the cells.

In the case of `CC[C@@](C)(CC(=O)N[C@H](CC(=O)O)CC(=O)NC(C)(C)CC(=O)NC(CC(=O)N[C@@H](CCN)CC(=O)NC(C)(C)CC(=O)N[C@H](CC(=O)NC(CC(=O)O)CC(=O)O)Cc1c[nH]c2ccccc12)Cc1ccccc1Cl)NC(=O)CC(C)(C)NC(=O)C[C@@H](N)CCN` (stereo partly specified), the EC50 in data set [1] came to 8.8 µM. Further, in data set [2], the affinity, expressed as Kd, was 13.3 µM. Besides, the selectivity ratio in data set [3] was determined as 3.5. Moreover, the CC50 in data set [4] was 31 µM.

For `CC[C@@](C)(CC(=O)N[C@H](CC(=O)O)CC(=O)NC(C)(C)CC(=O)NC(CC(=O)N[C@@H](CCN)CC(=O)NC(C)(C)CC(=O)N[C@H](CC(=O)NC(CC(=O)O)CC(=O)O)Cc1c[nH]c2ccccc12)Cc1ccc(I)cc1)NC(=O)CC(C)(C)NC(=O)C[C@@H](N)CCN` (stereo partly specified), in data set [1], the EC50 stood at 8.9 µM. The affinity in data set [2], expressed as Kd, was 14.1 µM. Besides, the CC50 in data set [4] turned out to be 23 µM.

Consider `CC[C@@](C)(CC(=O)N[C@H](CC(=O)O)CC(=O)NC(C)(C)CC(=O)NC(CC(=O)N[C@@H](CCN)CC(=O)NC(C)(C)CC(=O)N[C@H](CC(=O)NC(CC(=O)O)CC(=O)O)Cc1c[nH]c2ccccc12)Cc1ccc2ccccc2c1)NC(=O)CC(C)(C)NC(=O)C[C@@H](N)CCN` (stereo partly specified), for which the EC50 in data set [1] came to 8.2 µM. The compound also yielded a Kd in data set [2] of 12.2 µM. Further, half-maximal cytotoxicity in data set [4] (CC50) was put at 23 µM.

On to enfuvirtide, for which, in data set [1], the EC50 came to 0.0375 µM.

Regarding `CC[C@@](C)(CC(=O)N[C@H](CC(=O)O)CC(=O)NC(C)(C)CC(=O)NC(CC(=O)N[C@@H](CCN)CC(=O)NC(C)(C)CC(=O)N[C@H](CC(=O)NC(CC(=O)O)CC(=O)O)Cc1c[nH]c2ccccc12)Cc1cccnc1)NC(=O)CC(C)(C)NC(=O)C[C@@H](N)CCN` (stereo partly specified), the EC50 in data set [1] is over 250 µM. In data set [2], this compound yielded a Kd of 104 µM. The “Ratio CC50/EC50” value in data set [3] (mt2) was “Not Active”. Further, the CC50 in data set [4] is over 250 µM.

Regarding `CC[C@@](C)(CC(=O)N[C@H](CC(=O)O)CC(=O)NC(C)(C)CC(=O)NC(CC(=O)N[C@@H](CCN)CC(=O)NC(C)(C)CC(=O)N[C@H](CC(=O)NC(CC(=O)O)CC(=O)O)Cc1c[nH]c2ccccc12)Cc1cccc(F)c1)NC(=O)CC(C)(C)NC(=O)C[C@@H](N)CCN` (stereo partly specified), the EC50 in data set [1] amounted to 18 µM. The same compound came in with a Kd in data set [2] of 15.7 µM. This compound registered a CC50 in data set [4] of 50 µM.

For the compound `CC[C@@](C)(CC(=O)N[C@H](CC(=O)O)CC(=O)NC(C)(C)CC(=O)NC(CC(=O)N[C@@H](CCN)CC(=O)NC(C)(C)CC(=O)N[C@H](CC(=O)NC(CC(=O)O)CC(=O)O)Cc1c[nH]c2ccccc12)Cc1cccc(C(F)(F)F)c1)NC(=O)CC(C)(C)NC(=O)C[C@@H](N)CCN` (stereo partly specified), in data set [1], the EC50 came to 19 µM. In addition, in data set [2], binding was characterised by a dissociation constant (Kd) of 10.2 µM. For the same compound, in data set [3], the selectivity ratio was 7.9. Also, it took 150 µM to reach half-maximal cytotoxicity in data set [4] (CC50).

As for `CC[C@@](C)(CC(=O)N[C@H](CC(=O)O)CC(=O)NC(C)(C)CC(=O)N[C@@H](CC(=O)N[C@@H](CCN)CC(=O)NC(C)(C)CC(=O)N[C@H](CC(=O)NC(CC(=O)O)CC(=O)O)Cc1c[nH]c2ccccc12)Cc1c[nH]c2ccccc12)NC(=O)CC(C)(C)NC(=O)C[C@@H](N)CCN`, the EC50 in data set [1] was 56 µM. The compound also showed a Kd in data set [2] of 16.5 µM. In addition, the selectivity ratio in data set [3] worked out at 1.8. Also, the midpoint of cytotoxicity in data set [4], the CC50, lay at 100 µM.
